One data set deals with KB. Put plainly: Cytotoxicity against human KB cells assessed as cell survival after 72 hrs by sulforhodamine B colorimetric assay. The format is functional, cell-based. The procedure, abridged: (§1)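 SRB protein-stain assay: KB cells grown in RPMI 1640 and MCF-7 in DMEM, each with 10% FBS, 1% L-glutamine and 1% penicillin/streptomycin, at 37 °C. About 10,000 cells per well were left 24 h, then exposed 72 h to six concentrations ([…]), with DMSO ≤0.1%. Cells were TCA-fixed 1 h at 4 °C and stained 30 min at RT. OD was read at 490 nm, survival taken as % of untreated control, and each experiment run three times.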
Background: Sulforhodamine B stains cellular protein and so reports cell mass.

The next data set relates to MCF7. Put plainly: Cytotoxicity against human MCF7 cells assessed as cell survival after 72 hrs by sulforhodamine B colorimetric assay. It is filed as functional, cell-based. The following applies: MCF7, 72 h. In outline: as §1
The subject of another data set is Caco-2. The data set can be described thus: Cytotoxicity against human Caco2 cells at 100 uM. The format is cell-based. The conditions noted are these: caco-2, 100 µM. The procedure, abridged: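 Caco-2 monolayers were exposed for 2 h to compound at 100 µM in transport medium (HBSS with 10 mM HEPES, pH 7.4). This served as a pre-check before transport studies. Monolayer integrity was checked by TEER before and after the experiments.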

Data set [1] can be described thus: Apparent permeability from apical to basolateral side of the human Caco2 cells at 100 uM after 30 mins by HPLC method. The format is ADME, cell-based. The following applies: Caco-2. In outline:
(§2)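 Caco-2 monolayers grown on polycarbonate membranes (0.4 µm pores) and used 21 days post-seeding; only monolayers with TEER above 800 Ω·cm² were used. Cells washed and pre-incubated 30 min at 37 °C. Compound at 100 µM in HBSS with 10 mM HEPES, pH 7.4, added to the donor side; shaken at 37 °C. Acceptor sampled every 15 min and analysed by HPLC. Papp reported as mean ± SD, n = 3.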
On the technique in general: Caco-2 cells form a polarised layer with tight junctions and transporters.

A short description of data set [2]: Apparent permeability from basolateral to apical side of the human Caco2 cells at 100 uM after 30 mins by HPLC method. The format is ADME, cell-based. The conditions noted are these: Caco-2. The procedure, abridged: as §2
Data set [3] is described as follows: Oral bioavailability in human. The format is ADME, organism-based. The conditions noted are these: in vivo.

Here are results for twelve molecules from ChEMBL document CHEMBL1914360, “Synthesis and anticancer activity of 5'-chloromethylphosphonates of 3'-azido-3'-deoxythymidine (AZT)” (Bioorg Med Chem, 2011).

The IC50 is the concentration that inhibits the measured activity by half. As usually defined, the Papp A→B is how fast a substance crosses the layer from the apical side. As usually defined, the Papp B→A is how fast a substance crosses the layer from the basolateral side. The bioavailability is dose-corrected exposure relative to a reference, in per cent. Read a low bioavailability as poor availability.

Converted amounts (≈) assume the structure as drawn. A value given as a limit tells only on which side of the number the result lay.

Consider `CNP(=O)(CCl)OC[C@H]1O[C@@H](n2cc(C)c(=O)[nH]c2=O)C[C@@H]1N=[N+]=[N-]` (some centres not stated), for which the IC50 in the data set on KB was 52 µg/mL (≈ 132 µM); in the data set with MCF7, 63.2 µg/mL (≈ 161 µM).

For the molecule `CCNP(=O)(CCl)OC[C@H]1O[C@@H](n2cc(C)c(=O)[nH]c2=O)C[C@@H]1N=[N+]=[N-]` (some centres not stated), the IC50 with KB and with MCF7 was more than 100 µg/mL each time.

As for `CCCNP(=O)(CCl)OC[C@H]1O[C@@H](n2cc(C)c(=O)[nH]c2=O)C[C@@H]1N=[N+]=[N-]` (some centres not stated), the IC50 is 5.8 µg/mL (≈ 13.8 µM) in the data set with KB and 3.7 µg/mL (≈ 8.79 µM) in the data set with MCF7. The Activity entry in the data set with Caco-2 is listed as “Non-toxic”. Besides, the Papp A→B at 0.5 h, 100 µM in data set [1] is 3.22 ×10⁻⁶ cm/s. Besides, the Papp B→A at 0.5 h, 100 µM in data set [2] is 16.1 ×10⁻⁶ cm/s.

On to `CCCCNP(=O)(CCl)OC[C@H]1O[C@@H](n2cc(C)c(=O)[nH]c2=O)C[C@@H]1N=[N+]=[N-]` (some centres not stated), for which the IC50 in the data set with KB came out at 77 µg/mL (≈ 177 µM); with MCF7 it was 82 µg/mL (≈ 189 µM).

In the case of `Cc1cn([C@H]2C[C@H](N=[N+]=[N-])[C@@H](COP(=O)(CCl)NC(C)C)O2)c(=O)[nH]c1=O` (some centres not stated), the IC50 in the data set with KB is 12.1 µg/mL (≈ 28.8 µM); with MCF7, 12.8 µg/mL (≈ 30.4 µM). For the same molecule, in the data set on Caco-2, the Activity result is “Non-toxic”. The Papp A→B at 0.5 h, 100 µM in data set [1] worked out at 3.36 ×10⁻⁶ cm/s. Also, the Papp B→A at 0.5 h, 100 µM in data set [2] was 18 ×10⁻⁶ cm/s.

Take `C=CCNP(=O)(CCl)OC[C@H]1O[C@@H](n2cc(C)c(=O)[nH]c2=O)C[C@@H]1N=[N+]=[N-]` (some centres not stated): the IC50 in the data set on KB worked out at 47 µg/mL (≈ 112 µM); in the data set with MCF7, 34 µg/mL (≈ 81.2 µM).

Regarding `Cc1cn([C@H]2C[C@H](N=[N+]=[N-])[C@@H](COP(=O)(CCl)NCCc3ccccc3)O2)c(=O)[nH]c1=O` (some centres not stated), the IC50 in the data set with KB and in the data set with MCF7 was more than 100 µg/mL in each case.

On to `Cc1cn([C@H]2C[C@H](N=[N+]=[N-])[C@@H](COP(=O)(CCl)NCCc3c[nH]c4ccccc34)O2)c(=O)[nH]c1=O` (some centres not stated), for which the IC50 with KB is 80 µg/mL (≈ 153 µM); in the data set on MCF7 it was more than 100 µg/mL.

On to `Cc1cn([C@H]2C[C@H](N=[N+]=[N-])[C@@H](COP(=O)(CCl)N(C)C)O2)c(=O)[nH]c1=O` (some centres not stated), for which the IC50 in the data set on KB was found to be 65 µg/mL (≈ 160 µM); in the data set on MCF7 it was 22.8 µg/mL (≈ 56.1 µM).

For the molecule `CCN(CC)P(=O)(CCl)OC[C@H]1O[C@@H](n2cc(C)c(=O)[nH]c2=O)C[C@@H]1N=[N+]=[N-]` (some centres not stated), the IC50 in the data set with KB is 85 µg/mL (≈ 195 µM); in the data set on MCF7 it was 67 µg/mL (≈ 154 µM).

Consider `Nc1ccn([C@@H]2O[C@H](CO)[C@@H](O)[C@@H]2O)c(=O)n1` [CYTARABINE], for which the IC50 in the data set with KB is 0.99 µg/mL (≈ 4.07 µM); in the data set with MCF7 it was 0.93 µg/mL (≈ 3.82 µM).

With `Cc1cn([C@H]2C[C@H](N=[N+]=[N-])[C@@H](CO)O2)c(=O)[nH]c1=O` [ZIDOVUDINE], the values for the IC50 with KB and with MCF7 were 3.12 µg/mL (≈ 11.7 µM) and 2.6 µg/mL (≈ 9.73 µM), respectively. In addition, the Papp A→B at 0.5 h, 100 µM in data set [1] was found to be 2.85 ×10⁻⁶ cm/s. The bioavailability in data set [3] is 63%.
